ChEMBL document CHEMBL3526002, “Tissue distribution and identification of radioactivity components at elimination phase after oral administration of [¹⁴C]CS-1036, an α-amylase inhibitor, to rats” (Drug Metab Dispos, 2013)

Tests used:
Design in all cases: dose 5 mg/kg, dosed compound name [14C]CS-1036, route oral
Conditions in all cases: in vivo
[1] = Drug uptake in albino F344/DuCrlCrlj rat eyeball assessed as ng equivalent of CS-1036 at 5 mg/kg, po after 1 hr by liquid scintillation counting; assay type: ADME, organism-based
Heart [2] = experiment: Drug uptake in albino F344/DuCrlCrlj rat heart at 5 mg/kg, po after 168 hrs by liquid scintillation counting; assay type: ADME, organism-based
Thymus [3] = experiment: Drug uptake in albino F344/DuCrlCrlj rat thymus at 5 mg/kg, po after 336 hrs by liquid scintillation counting; assay type: ADME, organism-based
Liver = experiment: Drug uptake in albino F344/DuCrlCrlj rat liver assessed as ng equivalent of CS-1036 at 5 mg/kg, po after 1 hr by liquid scintillation counting; assay type: ADME, organism-based
Blood [4] = experiment: Drug uptake in albino F344/DuCrlCrlj rat blood assessed as ng equivalent of CS-1036 at 5 mg/kg, po after 4 hrs by liquid scintillation counting; assay type: ADME, organism-based
Summary of the method: (§1)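 Male F344/DuCrlCrlj rats (159–167 g; n = 3 per time point) received a single oral dose of [14C]CS-1036 at 5 mg/kg. Blood was taken from the abdominal aorta at 1, 4, 8, 24, 72, 168 and 336 h. Radioactivity was counted by LSC with external-standard efficiency correction. Results were converted to ng equivalent of CS-1036/ml using specific activity and sample volume, and reported as mean + S.D.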

Heart [5] = experiment: Drug uptake in albino F344/DuCrlCrlj rat heart at 5 mg/kg, po after 336 hrs by liquid scintillation counting; assay type: ADME, organism-based
[6] = Drug uptake in albino F344/DuCrlCrlj rat bone marrow assessed as ng equivalent of CS-1036 at 5 mg/kg, po after 24 hrs by liquid scintillation counting; assay type: ADME, organism-based
Zone of skin [7] = experiment: Drug uptake in albino F344/DuCrlCrlj rat skin at 5 mg/kg, po after 336 hrs by liquid scintillation counting; assay type: ADME, organism-based
[8] = Drug uptake in albino F344/DuCrlCrlj rat fat assessed as ng equivalent of CS-1036 at 5 mg/kg, po after 24 hrs by liquid scintillation counting; assay type: ADME, organism-based, Adipose tissue
Summary of the method: (§2)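 Male F344/DuCrlCrlj rats (bought at 7 weeks, acclimatized 5–6 days; 159–167 g; n = 3 per time point) received a single oral dose of [14C]CS-1036 at 5 mg/kg. White adipose tissue was collected after abdominal aortic bleeding at 1, 4, 8, 24, 72, 168 or 336 h. Samples were counted by LSC with external-standard efficiency correction. Results were converted to ng equivalents per g from specific activity and sample weight.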

[9] = Drug uptake in albino F344/DuCrlCrlj rat epididymis at 5 mg/kg, po after 24 hrs by liquid scintillation counting; assay type: ADME, organism-based
[10] = Drug uptake in albino F344/DuCrlCrlj rat urinary bladder assessed as ng equivalent of CS-1036 at 5 mg/kg, po after 1 hr by liquid scintillation counting; assay type: ADME, organism-based
Cerebrum [11] = experiment: Drug uptake in albino F344/DuCrlCrlj rat cerebrum assessed as ng equivalent of CS-1036 at 5 mg/kg, po after 1 hr by liquid scintillation counting; assay type: ADME, organism-based
Summary of the method: (§3)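 Single oral [14C]CS-1036 at 5 mg/kg was given to male rats (159–167 g; n = 3). Cerebrum was collected after aortic bleeding at 1, 4, 8, 24, 72, 168 or 336 h, weighed, and homogenized in 2 volumes of saline. A 0.5 ml aliquot was solubilized in Soluene-350 and counted by LSC with external-standard correction. Results are in ng equivalent/g tissue from specific activity and sample weight.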

Lung [12] = experiment: Drug uptake in albino F344/DuCrlCrlj rat lung at 5 mg/kg, po after 8 hrs by liquid scintillation counting; assay type: ADME, organism-based
[13] = Drug uptake in albino F344/DuCrlCrlj rat fat at 5 mg/kg, po after 8 hrs by liquid scintillation counting; assay type: ADME, organism-based, Adipose tissue; summary of the method: as §2
Thymus [14] = experiment: Drug uptake in albino F344/DuCrlCrlj rat thymus assessed as ng equivalent of CS-1036 at 5 mg/kg, po after 8 hrs by liquid scintillation counting; assay type: ADME, organism-based
Harderian gland = experiment: Drug uptake in albino F344/DuCrlCrlj rat harderian gland at 5 mg/kg, po after 168 hrs by liquid scintillation counting; assay type: ADME, organism-based
Blood [15] = experiment: Drug uptake in albino F344/DuCrlCrlj rat blood at 5 mg/kg, po after 72 hrs by liquid scintillation counting; assay type: ADME, organism-based
Summary of the method: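 Male rats (159–167 g; n = 3) received a single oral dose of [14C]CS-1036 at 5 mg/kg. Blood was drawn from the abdominal aorta at 1, 4, 8, 24, 72, 168 and 336 h. Radioactivity was counted by LSC with external-standard efficiency correction. Results are expressed as ng equivalent/ml from the specific activity and sample volume; mean + S.D.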

Lung [16] = experiment: Drug uptake in albino F344/DuCrlCrlj rat lung assessed as ng equivalent of CS-1036 at 5 mg/kg, po after 72 hrs by liquid scintillation counting; assay type: ADME, organism-based
Cerebrum [17] = experiment: Drug uptake in albino F344/DuCrlCrlj rat cerebrum assessed as ng equivalent of CS-1036 at 5 mg/kg, po after 8 hrs by liquid scintillation counting; assay type: ADME, organism-based; summary of the method: as §3
[18] = Drug uptake in albino F344/DuCrlCrlj rat bone marrow assessed as ng equivalent of CS-1036 at 5 mg/kg, po after 72 hrs by liquid scintillation counting; assay type: ADME, organism-based
Aorta = experiment: Drug uptake in albino F344/DuCrlCrlj rat aorta at 5 mg/kg, po after 168 hrs by liquid scintillation counting; assay type: ADME, organism-based
Kidney [19] = experiment: Drug uptake in albino F344/DuCrlCrlj rat kidney assessed as ng equivalent of CS-1036 at 5 mg/kg, po after 24 hrs by liquid scintillation counting; assay type: ADME, organism-based
[20] = Drug uptake in albino F344/DuCrlCrlj rat mandibular gland at 5 mg/kg, po after 336 hrs by liquid scintillation counting; assay type: ADME, organism-based
[21] = Drug uptake in albino F344/DuCrlCrlj rat brown fat at 5 mg/kg, po after 8 hrs by liquid scintillation counting; assay type: ADME, organism-based, Brown adipose tissue
Large intestine = experiment: Drug uptake in albino F344/DuCrlCrlj rat large intestine assessed as ng equivalent of CS-1036 at 5 mg/kg, po after 336 hrs by liquid scintillation counting; assay type: ADME, organism-based
Zone of skin [22] = experiment: Drug uptake in albino F344/DuCrlCrlj rat skin assessed as ng equivalent of CS-1036 at 5 mg/kg, po after 8 hrs by liquid scintillation counting; assay type: ADME, organism-based
Blood [23] = experiment: Drug uptake in albino F344/DuCrlCrlj rat blood assessed as ng equivalent of CS-1036 at 5 mg/kg, po after 24 hrs by liquid scintillation counting; assay type: ADME, organism-based; summary of the method: as §1
[24] = Drug uptake in albino F344/DuCrlCrlj rat thyroid gland assessed as ng equivalent of CS-1036 at 5 mg/kg, po after 8 hrs by liquid scintillation counting; assay type: ADME, organism-based
Kidney [25] = experiment: Drug uptake in albino F344/DuCrlCrlj rat kidney assessed as ng equivalent of CS-1036 at 5 mg/kg, po after 168 hrs by liquid scintillation counting; assay type: ADME, organism-based
Adrenal gland = experiment: Drug uptake in albino F344/DuCrlCrlj rat adrenal gland assessed as ng equivalent of CS-1036 at 5 mg/kg, po after 1 hr by liquid scintillation counting; assay type: ADME, organism-based

SMILES: C[C@H]1O[C@@H](O[C@H]2[C@H](O)[C@@H](O)[C@@H](O[14C@H]3[14C@H](O)[14CH2]N[14C@@H]3[14CH2]O)O[C@@H]2CO)[C@H](O)[C@@H](O)[C@@H]1O
- Radiolabel recovery [1]: 3.2 ngequiv/g
- Radiolabel recovery (Heart [2]): 13.8 ngequiv/g
- Radiolabel recovery (Thymus [3]): 5.1 ngequiv/g
- Radiolabel recovery (Liver): 60 ngequiv/g
- Radiolabel recovery (Blood [4]): 16.3 ngequiv/ml
- Radiolabel recovery (Heart [5]): 7.28 ngequiv/g
- Radiolabel recovery [6]: 19 ngequiv/g
- Radiolabel recovery (Zone of skin [7]): 24.9 ngequiv/g
- Radiolabel recovery [8]: 21 ngequiv/g
- Radiolabel recovery [9]: 40.8 ngequiv/g
- Radiolabel recovery [10]: 520 ngequiv/g
- Radiolabel recovery (Cerebrum [11]): 0.23 ngequiv/g
- Radiolabel recovery (Lung [12]): 64.8 ngequiv/g
- Radiolabel recovery [13]: 14 ngequiv/g
- Radiolabel recovery (Thymus [14]): 47 ngequiv/g
- Radiolabel recovery (Harderian gland): 17.1 ngequiv/g
- Radiolabel recovery (Blood [15]): 16.1 ngequiv/ml
- Radiolabel recovery (Lung [16]): 5.1 ngequiv/g
- Radiolabel recovery (Cerebrum [17]): 1.44 ngequiv/g
- Radiolabel recovery [18]: 18.1 ngequiv/g
- Radiolabel recovery (Aorta): 18.1 ngequiv/g
- Radiolabel recovery (Kidney [19]): 16 ngequiv/g
- Radiolabel recovery [20]: 8.58 ngequiv/g
- Radiolabel recovery [21]: 28.9 ngequiv/g
- Radiolabel recovery (Large intestine): 6.02 ngequiv/g
- Radiolabel recovery (Zone of skin [22]): 71.6 ngequiv/g
- Radiolabel recovery (Blood [23]): 4 ngequiv/ml
- Radiolabel recovery [24]: 57.2 ngequiv/g
- Radiolabel recovery (Kidney [25]): 5.4 ngequiv/g
- Radiolabel recovery (Adrenal gland): 3.3 ngequiv/g
